Experimental data from different studies.
Protocols differ between the studies behind these lines.
Target: Ephrin type-A receptor 7 (EPHA7, Homo sapiens, UniProt Q15375)

CC(C)(O)[C@H]1CC[C@H](Nc2ccc3ncc(-c4cccc(C(F)(F)F)c4)n3n2)CC1 — remaining activity (enzyme activity; inhibitor; 1 µM): 93.3%
COc1ccc2c(c1)O[C@@H](c1ccc(OC)c(OC)c1)C[C@H]2NC(=O)C1(c2ccc3c(c2)OC(F)(F)O3)CC1 — remaining binding (cell-free assay; competition with immobilised ligand; 1 µM): 86%
CCN(CC)CCNC(=O)c1c(C)[nH]c(/C=C2\C(=O)Nc3ccc(F)cc32)c1C — inhibition (enzyme activity; inhibitor; 0.3 µM): 3%
CCCOc1ccc(OC)c(F)c1C(=O)c1ccc(C(=O)N[C@@H]2CNC[C@H]2NC(=O)c2ccc3[nH]ncc3c2)cc1 — remaining activity (enzyme activity; inhibitor; 10 µM): 29%
Cn1nc(C(=O)NCc2ccc(C(=O)O)cc2)cc1-c1ccc2[nH]ccc2c1 — remaining binding (cell-free assay; competition with immobilised ligand; 0.1 µM): 82%
Cc1ccc(C(=O)Nc2ccc(CN3CCN(C)CC3)c(C(F)(F)F)c2)cc1C#Cc1cnc2cccnn12 — remaining signal (cell-free assay; 23.5 nM): 81%
Nc1ncnc2occ(-c3ccc(NC(=O)Nc4cc(C(F)(F)F)ccc4F)cc3)c12 — remaining signal (cell-free assay; 20 µM): 0%
O=C1Nc2ccc(Cl)cc2C1=Cc1cc(Cl)c(O)c(Cl)c1 — remaining signal (cell-free assay; 0.5 µM): 97.5%
CCCS(=O)(=O)Nc1ccc(F)c(C(=O)c2c[nH]c3ncc(-c4ccc(Cl)cc4)cc23)c1F — inhibition (enzyme activity; inhibitor; 1 µM): < 10%
CNC(=O)c1cc(Oc2ccc(NC(=O)Nc3ccc(Cl)c(C(F)(F)F)c3)cc2)ccn1 — inhibition (enzyme activity; inhibitor; 0.3 µM): 30%
N#CCCc1ccc2c(c1)-c1[nH]c3ccc([N+](=O)[O-])cc3c1CC(=O)N2 — remaining signal (cell-free assay; 0.5 µM): 95.3%
CS(=O)(=O)c1cc(C2(NC(=O)c3cncc4c3cnn4-c3ccc(F)cc3)CC2)ccn1 — remaining binding (cell-free assay; competition with immobilised ligand; 1 µM): 92%
CC(C)(C)c1nc2c(s1)c1nc(N)ncc1c1ccc(NS(=O)(=O)c3c(F)cccc3F)c(F)c12 — remaining activity (enzyme activity; inhibitor; radiometric; 1 µM): 96%
CC(=O)C1=C(C)N(c2cccc(C(F)(F)F)c2)C(=O)N[C@@H]1c1ccc(C#N)nc1 — remaining binding (cell-free assay; competition with immobilised ligand; 1 µM): 100%
Cc1ccc(Nc2nccc(N(C)c3ccc4c(C)n(C)nc4c3)n2)cc1S(N)(=O)=O — inhibition (enzyme activity; inhibitor; 10 µM): 34%
Cc1c(C(=O)O)cc(-c2ccc(C3CCNCC3)cc2)c2ccc(-c3ccc(C(F)(F)F)cc3)cc12 — remaining binding (cell-free assay; competition with immobilised ligand; 1 µM): 100%
Cc1sc(C(=O)NC2COC2)cc1-n1cc(NC(=O)Nc2c(F)cccc2Cl)cn1 — remaining activity (enzyme activity; inhibitor; 10 µM): 98.6%
c1ccc(CNc2nc(N3CCOc4ccccc43)nc3c2CCCC3)cc1 — inhibition (target engagement in cells; inhibitor; chemoproteomics; 20 mM): 12%
CO[C@@H](C)c1c(Nc2ccc([C@@H](N(C)C(=O)C3CCS(=O)(=O)CC3)C(F)(F)F)cc2)cnc2cc(Cl)nn12 — remaining binding (cell-free assay; competition with immobilised ligand; 1 µM): 87%
CNC(=O)c1cc2c(Oc3ccc(NC(=O)C4(C(=O)Nc5ccc(F)cc5)CC4)cc3)ccnc2cc1OC — inhibition (enzyme activity; inhibitor; radiometric; 1 µM): 96%
